Legend:
[1] = biological target: T1, Adenosine receptor A1 (Rattus norvegicus, UniProt P25099); assay: Displacement of [3H]CCPA from adenosine A1 receptor in rat brain cortical membranes; assay type: cell membranes
T1 sequence (P25099 whole entry): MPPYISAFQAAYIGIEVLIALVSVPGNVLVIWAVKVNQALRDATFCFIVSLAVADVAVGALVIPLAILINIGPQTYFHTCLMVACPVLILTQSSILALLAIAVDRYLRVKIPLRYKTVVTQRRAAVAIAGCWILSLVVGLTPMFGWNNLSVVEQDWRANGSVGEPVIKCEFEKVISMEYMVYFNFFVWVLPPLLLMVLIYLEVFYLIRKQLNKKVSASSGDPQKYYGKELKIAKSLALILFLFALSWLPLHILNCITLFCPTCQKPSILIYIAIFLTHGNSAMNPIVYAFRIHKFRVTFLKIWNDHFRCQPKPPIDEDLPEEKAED

[2] = biological target: T2, Amine oxidase [flavin-containing] B (Homo sapiens, UniProt P27338); assay: Inhibition of recombinant human MAOB expressed in baculovirus infected BTI insect cells at 1 to 100 uM using p-tyramine as substrate preincubated for 30 mins followed by substrate addition and measured over 45 mins by horseradish peroxidase-Amplex Red-coupled fluorometric assay relative to control; details: 0.75 h
T2 sequence (P27338 whole entry): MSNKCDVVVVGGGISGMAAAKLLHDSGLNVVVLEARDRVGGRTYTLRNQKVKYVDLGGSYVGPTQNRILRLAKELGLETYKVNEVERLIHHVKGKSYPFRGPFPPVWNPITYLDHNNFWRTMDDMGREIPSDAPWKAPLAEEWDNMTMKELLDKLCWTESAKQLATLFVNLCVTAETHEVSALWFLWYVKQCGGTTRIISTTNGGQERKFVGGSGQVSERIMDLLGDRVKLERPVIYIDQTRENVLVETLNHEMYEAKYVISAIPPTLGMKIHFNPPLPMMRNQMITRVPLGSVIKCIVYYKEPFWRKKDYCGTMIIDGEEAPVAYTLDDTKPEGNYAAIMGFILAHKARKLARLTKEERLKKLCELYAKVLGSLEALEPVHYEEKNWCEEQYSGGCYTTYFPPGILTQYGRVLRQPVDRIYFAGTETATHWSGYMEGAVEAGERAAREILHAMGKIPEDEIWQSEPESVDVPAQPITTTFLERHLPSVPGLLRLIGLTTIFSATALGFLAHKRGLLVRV
Summary of the method: (§1)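 Human recombinant MAO-A or MAO-B enzyme. Activity detected fluorometrically with the Amplex Red monoamine oxidase assay.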

[3] = biological target: T3, Adenosine receptor A3 (Homo sapiens, UniProt P0DMS8); assay: Displacement of [3H]PSB11 from recombinant human adenosine A3 receptor expressed in CHO cells; assay type: cell-based
T3 sequence (P0DMS8 whole entry): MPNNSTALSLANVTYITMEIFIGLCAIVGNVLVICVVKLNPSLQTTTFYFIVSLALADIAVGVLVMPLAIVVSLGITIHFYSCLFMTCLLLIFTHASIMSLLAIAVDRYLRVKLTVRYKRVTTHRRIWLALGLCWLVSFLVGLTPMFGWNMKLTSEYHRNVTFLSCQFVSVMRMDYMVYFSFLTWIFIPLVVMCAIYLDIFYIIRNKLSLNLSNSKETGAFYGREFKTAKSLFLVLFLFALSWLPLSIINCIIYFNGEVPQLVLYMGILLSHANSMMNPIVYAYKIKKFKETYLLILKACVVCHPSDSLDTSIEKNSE

[4] = biological target: T4, Adenosine receptor A2b (Homo sapiens, UniProt P29275); assay: Displacement of [3H]PSB603 from recombinant human adenosine A2b receptor expressed in HEK293 cells; assay type: cell-based
T4 sequence (P29275 whole entry): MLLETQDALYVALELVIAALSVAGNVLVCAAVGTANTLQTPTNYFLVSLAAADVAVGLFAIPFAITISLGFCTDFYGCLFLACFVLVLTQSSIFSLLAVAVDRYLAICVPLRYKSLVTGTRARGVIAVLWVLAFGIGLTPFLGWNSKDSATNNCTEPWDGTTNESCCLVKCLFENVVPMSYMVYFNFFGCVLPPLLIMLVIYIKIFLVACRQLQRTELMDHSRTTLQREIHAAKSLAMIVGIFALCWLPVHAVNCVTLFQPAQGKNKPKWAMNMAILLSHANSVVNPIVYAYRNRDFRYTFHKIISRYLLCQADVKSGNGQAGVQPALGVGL

[5] = biological target: T5, Adenosine receptor A2a (Homo sapiens, UniProt P29274); assay: Displacement of [3H]MSX2 from recombinant human adenosine A2a receptor expressed in HEK293 cells; assay type: cell-based
T5 sequence (P29274 whole entry): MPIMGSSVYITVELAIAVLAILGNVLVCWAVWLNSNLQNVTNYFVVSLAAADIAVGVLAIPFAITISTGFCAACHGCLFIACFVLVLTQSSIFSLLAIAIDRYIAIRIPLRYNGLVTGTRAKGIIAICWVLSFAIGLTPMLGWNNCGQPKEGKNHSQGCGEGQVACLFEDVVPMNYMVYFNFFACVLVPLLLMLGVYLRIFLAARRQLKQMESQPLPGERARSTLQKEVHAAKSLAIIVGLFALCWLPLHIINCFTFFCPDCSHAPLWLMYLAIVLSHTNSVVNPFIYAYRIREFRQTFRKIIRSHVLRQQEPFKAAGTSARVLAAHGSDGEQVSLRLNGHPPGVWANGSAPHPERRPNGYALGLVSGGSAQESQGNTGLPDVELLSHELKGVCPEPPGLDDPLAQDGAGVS

[6] = biological target: T2, Amine oxidase [flavin-containing] B; assay: Inhibition of recombinant human MAOB expressed in baculovirus infected BTI insect cells using p-tyramine as substrate preincubated for 30 mins followed by substrate addition and measured over 45 mins by horseradish peroxidase-Amplex Red-coupled fluorometric assay; summary of the method: as §1
[7] = Antioxidant activity assessed as increase in total ferric ion reducing activity at 1000 uM using FeCl3.6H2O and TPTZ incubated for 10 mins under dark condition by FRAP assay relative to control; assay type: functional; set-up: scale not given: the % may be the effect or the level left
Summary of the method: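 FRAP reagent made by mixing 10 parts 300 mM acetate buffer pH 3.6, 1 part 10 mM TPTZ in 40 mM HCl and 1 part 20 mM FeCl3·6H2O. Reagent mixed with compound solution, 10 min at room temperature in the dark. Ferrous-TPTZ complex read at 593 nm. Result is absorbance increase versus solvent sample. FeSO4·7H2O standard curve, 37.5–1200 μM.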

[8] = biological target: T6, Adenosine receptor A3 (Homo sapiens) (UniProt P0DMS8); assay: Displacement of [3H]PSB11 from recombinant human adenosine A3 receptor expressed in CHO cells at 1 uM relative to control; assay type: cell-based
T6 sequence (whole entry): T3 sequence (P0DMS8 whole entry)
Summary of the method: (§2)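 Purchased membranes of CHO cells expressing human A1 ([3H]CCPA) or human A3 ([3H]PSB-11). A single high compound concentration is screened first; for potent compounds, full inhibition curves spanning 3 orders of magnitude. At least three independent experiments.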

[9] = biological target: T5, Adenosine receptor A2a; assay: Displacement of [3H]MSX2 from recombinant human adenosine A2a receptor expressed in HEK293 cells at 1 uM relative to control; assay type: cell-based
Summary of the method: (§3)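 Purchased membranes of HEK cells expressing human A2A ([3H]MSX-2) or human A2B ([3H]PSB-603). A single high compound concentration is screened first; for potent compounds, full inhibition curves spanning 3 orders of magnitude. At least three independent experiments.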

[10] = biological target: T7, Adenosine receptor A1 (Homo sapiens, UniProt P30542); assay: Displacement of [3H]CCPA from recombinant human adenosine A1 receptor expressed in CHO cells; assay type: cell-based
T7 sequence (P30542 whole entry): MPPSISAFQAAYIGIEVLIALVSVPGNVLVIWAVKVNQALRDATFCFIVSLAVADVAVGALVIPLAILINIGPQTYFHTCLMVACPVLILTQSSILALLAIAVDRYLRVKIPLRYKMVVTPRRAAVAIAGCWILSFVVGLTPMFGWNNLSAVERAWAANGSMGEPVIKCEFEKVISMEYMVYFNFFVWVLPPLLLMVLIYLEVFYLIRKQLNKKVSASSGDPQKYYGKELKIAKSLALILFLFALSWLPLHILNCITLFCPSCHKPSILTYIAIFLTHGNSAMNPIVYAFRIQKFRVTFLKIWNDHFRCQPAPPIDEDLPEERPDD

[11] = biological target: T8, Adenosine receptor A1 (Homo sapiens) (UniProt P30542); assay: Displacement of [3H]CCPA from recombinant human adenosine A1 receptor expressed in CHO cells at 1 uM relative to control; assay type: cell-based; summary of the method: as §2
T8 sequence (whole entry): T7 sequence (P30542 whole entry)

[12] = biological target: T9, Amine oxidase [flavin-containing] A (Homo sapiens, UniProt P21397); assay: Inhibition of recombinant human MAOA expressed in baculovirus infected BTI insect cells using p-tyramine as substrate preincubated for 30 mins followed by substrate addition and measured over 45 mins by horseradish peroxidase-Amplex Red-coupled fluorometric assay; summary of the method: as §1
T9 sequence (P21397 whole entry): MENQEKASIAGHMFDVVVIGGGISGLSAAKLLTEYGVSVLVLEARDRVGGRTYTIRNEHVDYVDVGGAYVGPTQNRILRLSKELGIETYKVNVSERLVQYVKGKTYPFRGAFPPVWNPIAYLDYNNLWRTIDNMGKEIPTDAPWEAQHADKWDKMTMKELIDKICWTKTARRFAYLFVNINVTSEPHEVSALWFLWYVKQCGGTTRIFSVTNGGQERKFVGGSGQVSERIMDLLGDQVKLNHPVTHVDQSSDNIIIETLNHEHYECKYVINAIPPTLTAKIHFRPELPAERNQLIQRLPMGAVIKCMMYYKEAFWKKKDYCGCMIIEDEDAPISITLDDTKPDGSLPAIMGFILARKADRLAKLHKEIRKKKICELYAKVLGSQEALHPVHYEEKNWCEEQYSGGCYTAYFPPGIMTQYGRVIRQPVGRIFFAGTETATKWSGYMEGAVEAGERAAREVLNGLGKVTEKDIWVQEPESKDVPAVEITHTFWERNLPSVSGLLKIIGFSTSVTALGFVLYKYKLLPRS

[13] = biological target: T9, Amine oxidase [flavin-containing] A; assay: Inhibition of recombinant human MAOA expressed in baculovirus infected BTI insect cells at 1 to 100 uM using p-tyramine as substrate preincubated for 30 mins followed by substrate addition and measured over 45 mins by horseradish peroxidase-Amplex Red-coupled fluorometric assay relative to control; details: 0.75 h; summary of the method: as §1
[14] = biological target: T10, Adenosine receptor A2b (Homo sapiens) (UniProt P29275); assay: Displacement of [3H]PSB603 from recombinant human adenosine A2b receptor expressed in HEK293 cells at 1 uM relative to control; assay type: cell-based; summary of the method: as §3
T10 sequence (whole entry): T4 sequence (P29275 whole entry)

Row | Structure (SMILES) | Ki [1] [nM] | inhibition (INH) [2] [%] | Ki [3] [nM] | Ki [4] [nM] | Ki [5] [nM] | IC50 [6] [nM] | inhibition [8] [%] | inhibition [9] [%] | Ki [10] [nM] | inhibition [11] [%] | IC50 [12] [nM] | inhibition (INH) [13] [%] | inhibition [14] [%] | Activity [7] [%]
1 | O=C1O[C@H]([C@@H](O)CO)C(O)=C1O |  |  |  |  |  |  |  |  |  |  |  |  |  | 100
2 | Cn1c(=O)c2c(nc3n2CCN3Cc2ccc(Cl)c(Cl)c2)n(C)c1=O |  |  | > 1000 | > 1000 | > 1000 | 515 | 11 | 29 | > 1000 | 1 | > 1000 | -2 | 22 | 
3 | Cn1c(=O)c2c(nc3n2CCCN3Cc2cc(F)c(F)c(F)c2)n(C)c1=O | > 1000 | 24 | > 1000 | > 1000 | > 1000 | > 1000 |  |  |  |  |  |  |  | 
4 | Cn1c(=O)c2c(nc3n2CCN3Cc2cccc(Br)c2)n(C)c1=O |  | 39 | > 1000 | > 1000 | 369 | > 1000 | 22 |  | 396 |  | > 1000 | 11 | 30 | 
5 | Cn1c(=O)c2c(nc3n2CCN3Cc2ccc(Cl)cc2)n(C)c1=O |  | 42 | > 1000 | > 1000 | > 1000 | > 1000 | 30 | 42 | > 1000 | 23 | > 1000 | 16 | 21 | 
6 | Cn1c(=O)c2c(nc3n2CCN3Cc2ccc(F)c(Br)c2)n(C)c1=O |  |  | > 1000 | > 1000 | > 1000 | 177 | 1 | 30 | > 1000 | 6 | > 1000 | 6 | 2 | 
7 | Cn1c(=O)c2c(nc3n2CCCCN3Cc2ccc(Cl)cc2Cl)n(C)c1=O |  |  | > 1000 | > 1000 | 1580 | 282 | 31 |  | > 1000 | 16 | > 1000 | -2 | 5 | 
8 | COc1ccccc1CN1CCn2c1nc1c2c(=O)n(C)c(=O)n1C |  |  | > 1000 | > 1000 | 784 | 111000 | 15 |  | > 1000 | 30 | > 1000 | 7 | 3 | 

Further lines, with some results ahead:

Row | Ki [1] [nM] | inhibition (INH) [2] [%] | Ki [3] [nM] | Ki [4] [nM] | Ki [5] [nM] | IC50 [6] [nM] | inhibition [8] [%] | inhibition [9] [%] | Ki [10] [nM] | inhibition [11] [%] | IC50 [12] [nM] | inhibition (INH) [13] [%] | inhibition [14] [%] | Structure (SMILES) | Activity [7] [%]
9 | 2650 | 20 | > 1000 | > 1000 | 2020 | > 1000 |  |  |  |  |  |  |  | Cn1c(=O)c2c(nc3n2CCCN3Cc2cccs2)n(C)c1=O | 
10 |  | 39 | > 1000 | > 1000 | 1080 | > 1000 | 11 |  | > 1000 | 11 | > 1000 | 14 | 40 | Cn1c(=O)c2c(nc3n2CCCCN3Cc2ccccc2F)n(C)c1=O | 
11 | 1410 | 40 | > 1000 | > 1000 | 1020 | > 1000 |  |  |  |  |  |  |  | Cc1ccccc1CN1CCCn2c1nc1c2c(=O)n(C)c(=O)n1C | 
12 | > 1000 | 4 | > 1000 | > 1000 | > 1000 | > 1000 |  |  |  |  |  |  |  | Cn1c(=O)c2c(nc3n2CCCN3CCc2ccncc2)n(C)c1=O | 
13 |  |  | > 1000 | > 1000 | 767 | 275 | 42 |  | > 1000 | 21 | > 1000 | 3 | 43 | Cn1c(=O)c2c(nc3n2CCCCN3Cc2ccccc2Br)n(C)c1=O | 
14 | > 1000 | 1 | > 1000 | > 1000 | 3040 | > 1000 |  |  |  |  |  |  |  | Cn1c(=O)c2c(nc3n2CCCN3CCc2cccnc2)n(C)c1=O | 
15 |  |  | > 1000 | > 1000 | 887 | 991 | 37 |  | > 1000 | 24 | > 1000 | 13 | 21 | Cn1c(=O)c2c(nc3n2CCN3Cc2ccccc2Br)n(C)c1=O | 

From ChEMBL document CHEMBL4480426, “Novel multi-target directed ligands based on annelated xanthine scaffold with aromatic substituents acting on adenosine receptor and monoamine oxidase B. Synthesis, in vitro and in silico studies” (Bioorg Med Chem, 2019)
